Reference: ChEMBL document CHEMBL4382261, “Onydecalins, Fungal Polyketides with Anti- Histoplasma and Anti-TRP Activity” (J Nat Prod, 2018)
Converted amounts (≈) assume the structure as drawn. The source made the active and inactive calls. The calls are words filed in the database; no cut-off is given here.

Columns and labels:
[1] = biological target: Transient receptor potential cation channel subfamily M member 8 (Homo sapiens, UniProt Q7Z2W7); assay: Antagonist activity at human TRPM8 channel expressed in HEK293 cells assessed as inhibition of icilin-induced calcium flux by Fluo-4-AM dye based fluorescence assay; assay type: cell-based
How it was run: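 Stable human TRPM8 HEK-293 cells, grown in DMEM:F12 with 5% FBS and Geneticin on gelatin-coated plates, were loaded with Fluo-4 AM for 60 min at 37 °C. Compounds were added 30 min before reading in LHC-9 with 1 mM probenecid and 0.75 mM trypan red. Icilin 50 µM was the agonist. Signal was normalized to the maximal agonist response, and IC50 came from 8-point curves with n=2–3.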

Histoplasma capsulatum = assay: Antifungal activity against Histoplasma capsulatum G217B after 10 to 14 days by microscopic method; assay type: functional
How it was run: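 G217B yeast-phase cells were grown in brain-heart infusion for 3 days at 37 °C under 5% CO2, then used at 1×10⁴ cells/mL final in RPMI. Twofold dilutions were tested at 64 to 0.125 µg/mL final; itraconazole (16 µg/mL downward) and amphotericin B (16 to 0.008 µg/mL) were diluted similarly. Plates were incubated 10–14 days at 37 °C under 5% CO2, with vehicle controls.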

Candida albicans = assay: Antifungal activity against Candida albicans SC5314 at 0.25 to 64 ug/ml after 48 hrs by microscopic method; assay type: functional, organism-based
How it was run: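 SC5314 yeast grown overnight in YPD at 30 °C were counted by hemocytometer and used at 1×10⁴ cells/mL final in YPD. Twofold compound dilutions from DMSO stocks were tested at 64 to 0.125 µg/mL final, incubated 48 h at 30 °C, with DMSO-only and untreated controls.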

Aspergillus fumigatus = assay: Antifungal activity against Aspergillus fumigatus Af293 at 0.25 to 64 ug/ml after 48 hrs by microscopic method; assay type: functional, organism-based
How it was run: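 Af293 spores in RPMI with 0.1% Tween-80 were counted by hemocytometer and used at 1×10⁴ spores/mL final. Twofold compound dilutions in RPMI from DMSO stocks were tested at 64 to 0.125 µg/mL final in 96-well plates at 37 °C for 48 h, alongside DMSO-only and untreated controls.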

[2] = biological target: Transient receptor potential cation channel subfamily V member 1 (Homo sapiens, UniProt Q8NER1); assay: Antagonist activity at human TRPV1 channel expressed in human BEAS2B cells assessed as inhibition of […] by Fluo-4-AM dye based fluorescence assay; assay type: cell-based
[3] = biological target: Transient receptor potential cation channel subfamily V member 4 (Homo sapiens, UniProt Q9HBA0); assay: Antagonist activity at human TRPV4 channel expressed in HEK293 cells assessed as inhibition of GSK1016790A-induced calcium flux by Fluo-4-AM dye based fluorescence assay; assay type: cell-based
How it was run: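 HEK-293 cells stably overexpressing human TRPV4 were loaded with Fluo-4 AM for 60 min at 37 °C. Compounds were preincubated 30 min in LHC-9 containing 1 mM probenecid and 0.75 mM trypan red. GSK1016790A 0.03 µM was the agonist. Fluorescence change was normalized to the maximal agonist response, and IC50 came from 8-point curves with n=2–3.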

Chain of Transient receptor potential cation channel subfamily M member 8 (Q7Z2W7 whole entry): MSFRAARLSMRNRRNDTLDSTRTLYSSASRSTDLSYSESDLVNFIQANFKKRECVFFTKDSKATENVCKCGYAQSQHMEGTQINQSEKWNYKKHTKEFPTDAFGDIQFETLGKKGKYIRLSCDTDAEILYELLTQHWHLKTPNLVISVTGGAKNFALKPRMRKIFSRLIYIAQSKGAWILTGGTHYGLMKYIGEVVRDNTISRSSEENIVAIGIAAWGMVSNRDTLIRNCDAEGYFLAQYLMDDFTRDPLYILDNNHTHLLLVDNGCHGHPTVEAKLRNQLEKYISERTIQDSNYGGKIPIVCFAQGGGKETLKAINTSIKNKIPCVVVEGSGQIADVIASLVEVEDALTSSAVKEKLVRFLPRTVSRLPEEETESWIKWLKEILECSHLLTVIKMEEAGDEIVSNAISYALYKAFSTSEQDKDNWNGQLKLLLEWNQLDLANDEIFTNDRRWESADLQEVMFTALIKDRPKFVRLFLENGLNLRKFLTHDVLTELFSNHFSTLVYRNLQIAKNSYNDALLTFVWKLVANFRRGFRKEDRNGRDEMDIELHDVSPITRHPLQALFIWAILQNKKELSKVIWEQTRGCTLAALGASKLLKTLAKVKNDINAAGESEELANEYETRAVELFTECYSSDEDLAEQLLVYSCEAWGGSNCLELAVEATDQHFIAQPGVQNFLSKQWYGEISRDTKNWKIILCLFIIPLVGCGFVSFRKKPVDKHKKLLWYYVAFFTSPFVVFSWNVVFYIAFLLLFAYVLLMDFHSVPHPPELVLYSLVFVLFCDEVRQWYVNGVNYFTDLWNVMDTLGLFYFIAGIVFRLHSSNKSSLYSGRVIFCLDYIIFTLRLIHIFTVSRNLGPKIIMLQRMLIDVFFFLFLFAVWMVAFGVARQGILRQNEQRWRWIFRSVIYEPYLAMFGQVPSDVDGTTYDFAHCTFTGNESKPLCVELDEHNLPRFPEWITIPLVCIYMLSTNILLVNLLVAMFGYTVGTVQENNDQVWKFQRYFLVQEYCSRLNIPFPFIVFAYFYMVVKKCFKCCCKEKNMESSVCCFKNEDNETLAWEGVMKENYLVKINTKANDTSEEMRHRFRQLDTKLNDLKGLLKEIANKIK
Chain of Transient receptor potential cation channel subfamily V member 1 (Q8NER1 whole entry): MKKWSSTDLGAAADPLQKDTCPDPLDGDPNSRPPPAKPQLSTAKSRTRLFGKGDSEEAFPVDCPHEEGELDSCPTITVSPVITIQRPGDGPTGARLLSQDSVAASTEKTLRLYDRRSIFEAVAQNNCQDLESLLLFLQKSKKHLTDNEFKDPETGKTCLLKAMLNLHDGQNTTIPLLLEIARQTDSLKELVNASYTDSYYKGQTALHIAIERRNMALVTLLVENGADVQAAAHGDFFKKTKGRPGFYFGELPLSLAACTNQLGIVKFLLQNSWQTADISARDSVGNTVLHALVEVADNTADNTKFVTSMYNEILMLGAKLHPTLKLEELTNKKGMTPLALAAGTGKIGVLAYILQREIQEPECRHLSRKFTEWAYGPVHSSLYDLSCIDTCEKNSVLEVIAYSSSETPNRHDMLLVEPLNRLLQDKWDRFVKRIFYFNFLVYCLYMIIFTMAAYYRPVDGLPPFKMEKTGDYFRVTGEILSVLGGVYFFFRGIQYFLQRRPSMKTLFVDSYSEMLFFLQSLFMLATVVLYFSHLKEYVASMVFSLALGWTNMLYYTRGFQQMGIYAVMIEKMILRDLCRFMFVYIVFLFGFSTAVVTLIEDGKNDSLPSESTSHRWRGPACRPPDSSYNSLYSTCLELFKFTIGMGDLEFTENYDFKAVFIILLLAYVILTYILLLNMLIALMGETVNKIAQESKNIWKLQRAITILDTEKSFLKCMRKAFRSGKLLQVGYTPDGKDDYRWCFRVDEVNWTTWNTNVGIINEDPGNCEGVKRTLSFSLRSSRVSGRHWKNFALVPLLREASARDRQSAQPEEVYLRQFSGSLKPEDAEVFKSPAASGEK
Chain of Transient receptor potential cation channel subfamily V member 4 (Q9HBA0 whole entry): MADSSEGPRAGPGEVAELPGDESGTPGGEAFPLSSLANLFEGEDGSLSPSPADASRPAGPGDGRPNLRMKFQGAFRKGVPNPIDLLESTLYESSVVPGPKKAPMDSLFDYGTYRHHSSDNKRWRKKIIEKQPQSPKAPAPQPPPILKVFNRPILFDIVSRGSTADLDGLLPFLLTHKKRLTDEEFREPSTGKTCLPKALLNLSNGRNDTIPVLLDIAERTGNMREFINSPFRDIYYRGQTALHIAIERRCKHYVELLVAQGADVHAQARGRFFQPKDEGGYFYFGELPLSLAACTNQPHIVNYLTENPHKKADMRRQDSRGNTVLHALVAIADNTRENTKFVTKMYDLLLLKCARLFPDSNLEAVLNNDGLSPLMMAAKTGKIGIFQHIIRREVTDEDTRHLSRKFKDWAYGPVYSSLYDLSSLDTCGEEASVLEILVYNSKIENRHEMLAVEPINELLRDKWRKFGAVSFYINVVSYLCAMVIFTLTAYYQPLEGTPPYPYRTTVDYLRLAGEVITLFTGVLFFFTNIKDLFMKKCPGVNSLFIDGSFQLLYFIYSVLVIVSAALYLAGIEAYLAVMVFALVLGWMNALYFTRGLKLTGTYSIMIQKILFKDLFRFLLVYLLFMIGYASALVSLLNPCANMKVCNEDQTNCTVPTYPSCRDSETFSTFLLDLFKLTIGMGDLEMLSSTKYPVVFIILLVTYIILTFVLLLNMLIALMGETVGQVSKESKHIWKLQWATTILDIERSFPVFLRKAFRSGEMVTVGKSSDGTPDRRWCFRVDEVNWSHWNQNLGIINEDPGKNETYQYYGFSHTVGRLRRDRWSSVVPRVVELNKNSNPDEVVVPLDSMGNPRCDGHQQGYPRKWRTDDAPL

C/C=C(\C)[C@H]1C(C)=C[C@H]2C[C@@H](C)C[C@H]3C(=O)/C(=C\NCCO)C(=O)[C@]1(C)[C@H]23
IC50 [1]: 61.6 µM
MIC (Histoplasma capsulatum): 16 µg/mL (≈ 43.1 µM)
Activity (Candida albicans): inactive
Activity (Aspergillus fumigatus): inactive

C/C=C(\C)[C@H]1C(C)=C[C@H]2C[C@@H](C)C[C@@H](C(=O)O)[C@@H]2[C@@]1(C)C(=O)CCO
IC50 [1]: 18.5 µM
MIC (Histoplasma capsulatum): > 64 µg/mL
Activity (Candida albicans): inactive
Activity (Aspergillus fumigatus): inactive

C[C@@H]1[C@H](O)[C@@H](C)/C=C/C=C/C=C/C=C/C=C/C=C/C=C/[C@H](O[C@@H]2O[C@H](C)[C@@H](O)[C@H](N)[C@@H]2O)C[C@@H]2O[C@](O)(C[C@@H](O)C[C@@H](O)[C@H](O)CC[C@@H](O)C[C@@H](O)CC(=O)O[C@H]1C)C[C@H](O)[C@H]2C(=O)O [AMPHOTERICIN B]
MIC (Histoplasma capsulatum): 0.5 µg/mL (≈ 0.541 µM)

CCC(C)n1ncn(-c2ccc(N3CCN(c4ccc(OCC5COC(Cn6cncn6)(c6ccc(Cl)cc6Cl)O5)cc4)CC3)cc2)c1=O (stereo not drawn) [ITRACONAZOLE]
MIC (Histoplasma capsulatum): 0.001 µg/mL (≈ 0.00142 µM)

C/C=C(\C)[C@H]1C(C)=C[C@H]2C[C@@H](C)C[C@H]3C(O)=C(C=O)C(=O)[C@]1(C)[C@H]23
MIC (Histoplasma capsulatum): 2 µg/mL (≈ 6.09 µM)
Activity (Candida albicans): inactive
Activity (Aspergillus fumigatus): inactive

C/C=C(\C)[C@H]1C(C)=C[C@H]2C[C@@H](C)C[C@@H](C(=O)O)[C@@H]2[C@@]1(C)C(=O)c1cccnc1
IC50 [2]: 81.6 µM
IC50 [3]: 45.9 µM
MIC (Histoplasma capsulatum): > 64 µg/mL
Activity (Candida albicans): inactive
Activity (Aspergillus fumigatus): inactive
